From ChEMBL document CHEMBL4610112, “Novel Pyrrolopyridone Bromodomain and Extra-Terminal Motif (BET) Inhibitors Effective in Endocrine-Resistant ER+ Breast Cancer with Acquired Resistance to Fulvestrant and Palbociclib” (J Med Chem, 2020)
The source made the active and inactive calls. No cut-off for these calls is given here.

Legend:
[1] = Growth inhibition of fulvestrant-resistant human MCF7:CFR cells measured after 5 days by Hoechst 33342 dye based imaging analysis; assay type: functional, cell-based; conditions: 120 h
Summary of the method: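 MCF-7:CFR cells kept 2 days in phenol red-free RPMI 1640 with 10% charcoal–dextran FBS, then seeded at 2000 cells/well. Single treatment at 0.1 nM–10 μM (0.1% DMSO final) for 5 days. Nuclei stained with Hoechst 33342 and counted by imaging. Survival normalized to DMSO (100%) and JQ1 3 μM (0%). Mean ± SEM from at least two passages, triplicates in each.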

[2] = biological target: T1, Bromodomain-containing protein 4 (Homo sapiens, UniProt O60885); assay: Displacement of APC-labeled biotinylated-avidin from Euphorium-chelated recombinant human BRD4 bromodomain 1 expressed in Escherichia coli preincubated for 15 mins followed by APC-labeled biotinylated-avidin addition and measured after 1 hr under dark condition by TR-FRET assay
MCF7:CFR [3] = assay: Growth inhibition of fulvestrant-resistant human MCF7:CFR 3D spheroid cells at 100 nM supplemented with fresh medium containing compound every 2 to 3 days for 9 days by celltitre-glo assay relative to control; assay type: functional
Summary of the method: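 MCF-7:CFR cells seeded at 1000 cells/well in ultralow-attachment round-bottom plates and grown 24 h untreated as spheroids. Half the medium then replaced with 2× treatment medium, repeated every 2–3 days. Viability read by CellTiter-Glo 3D luminescence at day 9 and normalized to blank (medium plus reagent).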

[4] = biological target: T1, Bromodomain-containing protein 4; assay: Displacement of APC-labeled biotinylated-avidin from Euphorium-chelated recombinant human BRD4 bromodomain 2 expressed in Escherichia coli preincubated for 15 mins followed by APC-labeled biotinylated-avidin addition and measured after 1 hr under dark condition by TR-FRET assay
CYP2C8 = CYP2C8 (Homo sapiens, UniProt P10632); assay: Inhibition of human CYP2C8 at 10 uM; assay type: ADME
CYP2A6 = CYP2A6 (Homo sapiens, UniProt P11509); assay: Inhibition of human CYP2A6 at 10 uM; assay type: ADME
MCF7:TAM1 [5] = assay: Antitumor activity against human MCF7:TAM1 cells xenografted in ovariectomized athymic Nude-Foxn1 mouse assessed as tumor growth inhibition at 50 mg/kg/day, po administered via gavage for 4 weeks; assay type: functional, organism-based
CYP3A4 = CYP3A4 (Homo sapiens, UniProt P08684); assay: Inhibition of human CYP3A4 at 10 uM; assay type: ADME
MCF7:CFR [6] = assay: Down regulation of c-MYC gene expression in fulvestrant-resistant human MCF7:CFR cells at 100 nM measured after 24 hrs; assay type: functional, cell-based
Summary of the method: (§1)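 MCF-7:CFR cells exposed to compound at 100 nM, with DMSO (0.01%) as control, for 24 h. RNA extracted and analysed by RNA-seq. Values are log2-fold changes in gene expression against the vehicle control.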

MCF7:CFR [7] = assay: Down regulation of n-MYC gene expression in fulvestrant-resistant human MCF7:CFR cells at 100 nM measured after 24 hrs; assay type: functional, cell-based; summary of the method: as §1
MCF7:CFR [8] = assay: Down regulation of cyclin-D gene expression in fulvestrant-resistant human MCF7:CFR cells at 100 nM measured after 24 hrs; assay type: functional, cell-based; summary of the method: as §1
MCF7:CFR [9] = assay: Up regulation of CDKN1B gene expression in fulvestrant-resistant human MCF7:CFR cells at 100 nM measured after 24 hrs; assay type: functional, cell-based; summary of the method: as §1
MCF7:CFR [10] = assay: Growth inhibition of fulvestrant-resistant human MCF7:CFR cells at < 300 nM treated for 3 hrs followed by compound washout and measured after 5 days by Hoechst 33342 dye based imaging analysis; assay type: functional, cell-based
CYP2D6 = CYP2D6 (Homo sapiens, UniProt P10635); assay: Inhibition of human CYP2D6 at 10 uM; assay type: ADME
[11] = Protein binding in plasma (unknown origin); assay type: ADME, cell-free; conditions: human
Summary of the method: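 Protein binding reported as percent bound, ketoconazole as reference compound. Run by a contract lab.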

MCF7:TAM1 [12] = assay: Antitumor activity against human MCF7:TAM1 cells xenografted in ovariectomized athymic Nude-Foxn1 mouse assessed as tumor growth inhibition at 50 mg/kg/day, po administered via gavage for 4 weeks in presence of fulvestrant; assay type: functional, organism-based
Summary of the method: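 Orthotopic xenografts of MCF-7:Tam1 cells in 4–6 week old female ovariectomized athymic nude (nude/Foxn1) mice, established with daily tamoxifen 1.5 mg/mouse. Daily oral gavage at 50 (mg/kg)/day for 4 weeks in 0.5% (w/v) HPMC/TWEEN80 1% in water, given alongside fulvestrant 1 mg/mouse/week sc. Tumor volume measured weekly by caliper as length × width² × π/6. TGI computed from day 28 versus initial volumes, relative to vehicle.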

Chain of CYP3A4 (P08684 whole entry): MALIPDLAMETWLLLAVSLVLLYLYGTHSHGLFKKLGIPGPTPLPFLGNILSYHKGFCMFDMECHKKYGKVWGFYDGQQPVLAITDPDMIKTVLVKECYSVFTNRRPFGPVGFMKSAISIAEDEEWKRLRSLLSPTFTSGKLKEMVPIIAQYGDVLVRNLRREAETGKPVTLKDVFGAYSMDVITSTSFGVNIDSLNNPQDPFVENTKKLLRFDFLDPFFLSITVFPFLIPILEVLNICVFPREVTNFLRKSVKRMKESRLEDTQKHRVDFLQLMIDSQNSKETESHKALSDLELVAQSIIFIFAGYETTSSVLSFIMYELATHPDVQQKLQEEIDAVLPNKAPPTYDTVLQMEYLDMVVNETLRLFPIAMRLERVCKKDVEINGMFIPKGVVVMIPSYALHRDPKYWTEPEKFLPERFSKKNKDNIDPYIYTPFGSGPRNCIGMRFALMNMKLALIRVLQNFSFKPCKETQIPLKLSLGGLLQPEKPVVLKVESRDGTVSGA
Chain of CYP2A6 (P11509 whole entry): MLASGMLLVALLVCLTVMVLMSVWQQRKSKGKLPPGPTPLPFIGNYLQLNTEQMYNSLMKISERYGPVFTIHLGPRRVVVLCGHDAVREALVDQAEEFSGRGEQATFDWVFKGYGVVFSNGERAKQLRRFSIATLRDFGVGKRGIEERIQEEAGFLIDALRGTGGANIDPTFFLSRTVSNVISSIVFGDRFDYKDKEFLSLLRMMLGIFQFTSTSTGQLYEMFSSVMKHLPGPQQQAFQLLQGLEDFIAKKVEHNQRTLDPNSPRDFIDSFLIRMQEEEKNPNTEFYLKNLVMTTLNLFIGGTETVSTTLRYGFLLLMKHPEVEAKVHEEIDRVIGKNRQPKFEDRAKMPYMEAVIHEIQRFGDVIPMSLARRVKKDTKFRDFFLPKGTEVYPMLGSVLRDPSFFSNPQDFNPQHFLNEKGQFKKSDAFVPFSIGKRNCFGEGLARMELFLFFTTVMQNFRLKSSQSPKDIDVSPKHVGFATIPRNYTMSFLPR
Chain of CYP2D6 (P10635 whole entry): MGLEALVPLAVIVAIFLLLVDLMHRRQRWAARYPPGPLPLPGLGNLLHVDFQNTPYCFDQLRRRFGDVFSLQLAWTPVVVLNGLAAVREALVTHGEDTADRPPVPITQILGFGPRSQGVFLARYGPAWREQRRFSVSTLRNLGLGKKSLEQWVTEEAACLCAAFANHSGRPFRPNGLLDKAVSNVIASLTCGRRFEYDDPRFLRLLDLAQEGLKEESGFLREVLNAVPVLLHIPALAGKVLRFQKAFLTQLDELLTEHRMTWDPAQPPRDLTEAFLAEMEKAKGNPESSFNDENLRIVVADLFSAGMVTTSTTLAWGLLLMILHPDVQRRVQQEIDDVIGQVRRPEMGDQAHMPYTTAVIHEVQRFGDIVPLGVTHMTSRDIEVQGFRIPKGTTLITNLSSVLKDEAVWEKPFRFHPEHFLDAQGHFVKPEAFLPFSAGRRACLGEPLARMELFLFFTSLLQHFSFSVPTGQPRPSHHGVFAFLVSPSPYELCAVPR
Chain of CYP2C8 (P10632 whole entry): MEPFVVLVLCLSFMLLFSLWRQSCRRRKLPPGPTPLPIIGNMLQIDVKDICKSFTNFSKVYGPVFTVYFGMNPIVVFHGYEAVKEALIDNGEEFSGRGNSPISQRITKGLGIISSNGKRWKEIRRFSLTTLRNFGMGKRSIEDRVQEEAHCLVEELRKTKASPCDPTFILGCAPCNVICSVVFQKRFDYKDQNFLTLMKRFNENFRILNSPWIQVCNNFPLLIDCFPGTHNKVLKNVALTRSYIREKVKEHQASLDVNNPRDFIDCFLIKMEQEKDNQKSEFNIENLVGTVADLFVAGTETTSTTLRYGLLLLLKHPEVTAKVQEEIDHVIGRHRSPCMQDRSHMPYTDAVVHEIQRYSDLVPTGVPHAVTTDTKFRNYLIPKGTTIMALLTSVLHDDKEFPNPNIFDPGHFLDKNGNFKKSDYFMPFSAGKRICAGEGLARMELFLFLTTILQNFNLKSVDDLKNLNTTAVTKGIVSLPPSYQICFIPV

Compound | IC50 [1] | IC50 [2] | other results
Cn1cc(-c2cc(NS(C)(=O)=O)c3ccn(CC4CC(F)(F)C4)c3c2)c2cc[nH]c(=O)c21 | 62 nM | 161 nM | 
Cn1cc(-c2cc(NS(C)(=O)=O)c3ccn(Cc4cccc(F)c4)c3c2)c2cc[nH]c(=O)c21 | 70 nM | 174 nM | 
Cc1cc(F)ccc1Cn1ccc2cc(NS(C)(=O)=O)cc(-c3cn(C)c4c(=O)[nH]ccc34)c21 | 3580 nM | 1000 nM | 
CCS(=O)(=O)Nc1cc(-c2cn(C)c3c(=O)[nH]ccc23)cc2c1ccn2Cc1c(C)cccc1C | 35 nM | 158 nM | 
C[C@]12CC[C@@H]3c4ccc(O)cc4C[C@@H](CCCCCCCCC[S+]([O-])CCCC(F)(F)C(F)(F)F)[C@H]3[C@@H]1CC[C@@H]2O (some centres not stated) |  |  | growth inhibition (GI) (MCF7:CFR [3]): inactive
CC(=O)Nc1cc(-c2cn(C)c3c(=O)[nH]ccc23)cc2c1ccn2C(C)(c1ccccn1)c1ccccn1 | 11 nM | 8.3 nM | IC50 [4]: 21.6 nM
Cc1cc(F)ccc1Cn1ccc2c(NS(C)(=O)=O)cc(-c3cn(C)c4c(=O)[nH]ccc34)cc21 | 119 nM | 600 nM | 
CC(=O)O[C@H]1C(=O)[C@@]2(C)[C@H]([C@H](OC(=O)c3ccccc3)[C@]3(O)C[C@H](OC(=O)[C@H](O)[C@@H](NC(=O)c4ccccc4)c4ccccc4)C(C)=C1C3(C)C)[C@]1(OC(C)=O)CO[C@@H]1C[C@@H]2O [PACLITAXEL] |  |  | inhibition at 10 µM (CYP2C8): 80.9%
O=c1ccc2ccccc2o1 [COUMARIN] |  |  | inhibition at 10 µM (CYP2A6): 98.2%
CC/C(=C(\c1ccccc1)c1ccc(OCCN(C)C)cc1)c1ccccc1 |  |  | TGI (MCF7:TAM1 [5]): inactive
Cn1cc(-c2cc(NS(C)(=O)=O)c3cnn(Cc4ccc(F)cc4)c3c2)c2cc[nH]c(=O)c21 | 68 nM | 89 nM | 
CCS(=O)(=O)Nc1cccc2c1nc(-c1cn(C)c3c(=O)[nH]ccc13)n2Cc1ccc(F)cc1 | 708 nM | 1430 nM | 
Cc1ncc2n1-c1ccc(Cl)cc1C(c1ccccc1F)=NC2 [MIDAZOLAM] |  |  | inhibition at 10 µM (CYP3A4): 99.5%
Cn1cc(-c2cc(C(C)(C)O)c3ccn(C(C)(c4ccccn4)c4ccccn4)c3c2)c2cc[nH]c(=O)c21 | 20 nM | 39.6 nM | IC50 [4]: 220 nM
CCS(=O)(=O)Nc1cc(-c2cn(C)c3c(O)nccc23)cc2c1cnn2Cc1ccc(F)cc1 | 25 nM | 54 nM | 
Cc1sc2c(c1C)C(c1ccc(Cl)cc1)=N[C@@H](CC(=O)OC(C)(C)C)c1nnc(C)n1-2 | 90 nM |  | Activity (MCF7:CFR [6]): Active; Activity (MCF7:CFR [7]): Active; Activity (MCF7:CFR [8]): Active; Activity (MCF7:CFR [9]): Active; growth inhibition (GI) (MCF7:CFR [10]): inactive; growth inhibition (GI) (MCF7:CFR [3]): Active

Compound | IC50 [1] | IC50 [2] | other results
Cn1cc(-c2cc(NS(C)(=O)=O)c3ccn(Cc4ccc(F)cc4)c3c2)c2ccnc(O)c21 | 17 nM | 96 nM | 
COc1nnc2ccc(N3CCC(c4ccc(OCCN5CCN(C)C(=O)[C@H]5C)cc4)CC3)nn12 |  |  | growth inhibition (GI) (MCF7:CFR [3]): Active
Cc1cccc(C)c1Cn1ccc2c(NS(C)(=O)=O)cc(-c3cn(C)c4c(=O)[nH]ccc34)cc21 | 49 nM | 175 nM | 
CCS(=O)(=O)N(c1cccc2c1nc(-c1cn(C)c3c(=O)[nH]ccc13)n2Cc1ccc(F)cc1)S(=O)(=O)CC | 1780 nM |  | 
Cn1cc(-c2cc(NS(C)(=O)=O)c3ccn(C(C)(c4ccccn4)c4ccccn4)c3c2)c2cc[nH]c(=O)c21 | 10 nM | 12.9 nM | IC50 [4]: 12.7 nM
CCS(=O)(=O)Nc1cc(-c2cn(C)c3c(=O)[nH]ccc23)cc2c1ccn2C(c1ccccc1)c1ccccc1 | 15 nM | 83 nM | 
CCC(c1ccccn1)(c1ccccn1)n1ccc2c(NS(=O)(=O)CC)cc(-c3cn(C)c4c(=O)[nH]ccc34)cc21 | 2.2 nM | 9.4 nM | 
Cc1cc(F)cc(C)c1Cn1ccc2cc(NS(C)(=O)=O)cc(-c3cn(C)c4c(=O)[nH]ccc34)c21 | 526 nM | 1400 nM | 
COc1ccc2c(c1)[C@]13CCCC[C@@H]1[C@H](C2)N(C)CC3 [DEXTROMETHORPHAN] |  |  | inhibition at 10 µM (CYP2D6): 94.4%
CCS(=O)(=O)Nc1cc(-c2cn(C)c3c(=O)[nH]ccc23)cc2c1ccn2Cc1ccc(F)cc1 | 56 nM | 48 nM | 
CC(C)C(=O)Nc1cc(-c2cn(C)c3c(=O)[nH]ccc23)cc2c1ccn2C(C)(c1ccccn1)c1ccccn1 | 17 nM | 13 nM | IC50 [4]: 62.8 nM
Cn1cc(-c2cc(NS(C)(=O)=O)c3ccn(CC4(C)COC4)c3c2)c2cc[nH]c(=O)c21 | 134 nM | 180 nM | 
CC(=O)N1CCN(c2ccc(OCC3COC(Cn4ccnc4)(c4ccc(Cl)cc4Cl)O3)cc2)CC1 (configuration not stated) [KETOCONAZOLE] |  |  | PPB [11]: 98.35%
CCNC(=O)C[C@@H]1N=C(c2ccc(Cl)cc2)c2cc(OC)ccc2-n2c(C)nnc21 |  |  | TGI (MCF7:TAM1 [12]): Active
Cn1cc(-c2cc(NS(C)(=O)=O)cc3ccn(Cc4ccc(F)cc4)c23)c2cc[nH]c(=O)c21 | 1990 nM | 1180 nM | 
CC/C(=C(\c1ccc(O)cc1)c1ccc(OCCN(C)C)cc1)c1ccccc1 |  |  | growth inhibition (GI) (MCF7:CFR [3]): inactive
